The subject of series [1] is Rattus norvegicus. The experiment in a line: Antiinflammatory activity in albino rat assessed as inhibition of carrageenan-induced paw edema at 0.029 mmol/kg, po after 2 hrs relative to control. The format is functional. In a few lines: (§1)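 Adult albino rats of either sex, 120–150 g, six per group. Compounds at 0.029 mmol/kg suspended in saline with a few drops of Tween 80 and given by oral stomach tube. After 1 h, 0.1 ml of freshly prepared 1% carrageenan in saline injected subplantar into the right hind paw. Paw thickness measured at 1–4 h; % edema inhibition versus control; mean ± SEM; ANOVA.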

Series [2] has as its system Rattus norvegicus. The experiment in a line: Antiinflammatory activity in albino rat assessed as inhibition of carrageenan-induced paw edema at 0.029 mmol/kg, po after 3 hrs relative to control. The format is functional. In a few lines:
as §1

Series [3] deals with Rattus norvegicus. The experiment in a line: Antiinflammatory activity in albino rat assessed as inhibition of carrageenan-induced paw edema at 0.029 mmol/kg, po after 4 hrs relative to control. The format is functional. In a few lines: as §1
Series [4] concerns Rattus norvegicus. The experiment in a line: Antiinflammatory activity in albino rat assessed as inhibition of carrageenan-induced paw edema at 0.029 mmol/kg, po after 4 hrs relative to indomethacin. The format is functional. In a few lines:
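Rat carrageenan paw edema: oral 0.029 mmol/kg in saline/Tween 80, 1 h before subplantar 0.1 ml 1% carrageenan into the right hind paw; six rats per group. Potency is % inhibition of the test compound divided by % inhibition of indomethacin at 4 h.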

Series [5] concerns Rattus norvegicus. The experiment in a line: Gastrointestinal toxicity in albino rat assessed as ulcerogenic index at 0.029 mmol/kg, po after 5 hrs. The format is organism-based. As to conditions: in vivo. In a few lines:
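Adult albino rats of either sex (120–150 g), 6 per group, got the test compounds orally by stomach tube as a suspension in saline with a few drops of tween 80. They were the same rats used in the carrageenan paw-edema test. Stomachs were then opened along the great curvature and examined for lesions or bleeding. Ulceration was recorded as the number of rats with ulcers out of 6.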

Series [6] concerns Mus musculus. In words: Analgesic activity in albino mouse assessed as decrease in acetic acid-induced writhing at 11.55 mg/kg, po administered 1 hr prior to acetic acid challenge relative to control. The format is functional. In a few lines:
(§2)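 Albino mice of either sex, 18–22 g, six per group. Test agents suspended in saline with a few drops of Tween 80 and given by oral stomach tube; controls handled identically without drug. After 1 h, 0.3 ml of 1% acetic acid ip. Writhing contractions counted for 30 min, starting 5 min after injection. % protection versus control mean; mean ± SEM; one-way ANOVA with post hoc test.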

For series [7], the system named is Rattus norvegicus. The experiment in a line: Antiinflammatory activity in albino rat assessed as inhibition of carrageenan-induced paw edema at 0.029 mmol/kg, po after 1 hr relative to control. The format is functional. In outline:
as §1

The test system of series [8] is Mus musculus. The experiment in a line: Analgesic activity in albino mouse assessed as decrease in acetic acid-induced writhing at 12.87 mg/kg, po administered 1 hr prior to acetic acid challenge relative to control. The format is functional. In a few lines:
as §2

Series [9] concerns Mus musculus. The experiment in a line: Analgesic activity in albino mouse assessed as decrease in acetic acid-induced writhing at 0.4 mg/kg, po administered 1 hr prior to acetic acid challenge. The format is functional. In outline:
as §2

The test system of series [10] is Mus musculus. In words: Analgesic activity in albino mouse assessed as decrease in acetic acid-induced writhing at 11.96 mg/kg, po administered 1 hr prior to acetic acid challenge relative to control. The format is functional. In outline:
as §2

The test system of series [11] is Mus musculus. The experiment in a line: Analgesic activity in albino mouse assessed as decrease in acetic acid-induced writhing at 0.8 mg/kg, po administered 1 hr prior to acetic acid challenge. The format is functional. In a few lines:
as §2

In series [12] the test system is Mus musculus. The experiment in a line: Analgesic activity in albino mouse assessed as decrease in acetic acid-induced writhing at 1 mg/kg, po administered 1 hr prior to acetic acid challenge. The format is functional. In a few lines: as §2
Series [13] has as its system Mus musculus. In words: Analgesic activity in albino mouse assessed as decrease in acetic acid-induced writhing at 2 mg/kg, po administered 1 hr prior to acetic acid challenge. The format is functional. In a few lines:
as §2

In series [14] the test system is Mus musculus. In words: Analgesic activity in albino mouse assessed as decrease in acetic acid-induced writhing at 4 mg/kg, po administered 1 hr prior to acetic acid challenge. The format is functional. In outline:
as §2

In series [15] the test system is Mus musculus. The experiment in a line: Analgesic activity in albino mouse assessed as decrease in acetic acid-induced writhing at 8 mg/kg, po administered 1 hr prior to acetic acid challenge. The format is functional. In a few lines: as §2
Series [16] concerns Mus musculus. In words: Analgesic activity in po dosed albino mouse assessed as decrease in acetic acid-induced writhing administered 1 hr prior to acetic acid challenge. The format is functional, organism-based. In a few lines:
as §2

For series [17], the system named is Mus musculus. The experiment in a line: Analgesic activity in albino mouse assessed as decrease in acetic acid-induced writhing at 13.81 mg/kg, po administered 1 hr prior to acetic acid challenge relative to control. The format is functional. In outline:
as §2

The subject of series [18] is Mus musculus. In words: Analgesic activity in albino mouse assessed as decrease in acetic acid-induced writhing at 13.84 mg/kg, po administered 1 hr prior to acetic acid challenge relative to control. The format is functional. In outline: as §2
Series [19] has as its system Mus musculus. The experiment in a line: Analgesic activity in albino mouse assessed as decrease in acetic acid-induced writhing at 14.37 mg/kg, po administered 1 hr prior to acetic acid challenge relative to control. The format is functional. In outline:
as §2

For series [20], the system named is Mus musculus. In words: Analgesic activity in albino mouse assessed as decrease in acetic acid-induced writhing at 15.26 mg/kg, po administered 1 hr prior to acetic acid challenge relative to control. The format is functional. In a few lines:
as §2

Series [21] relates to Mus musculus. The experiment in a line: Analgesic activity in albino mouse assessed as decrease in acetic acid-induced writhing at 10 mg/kg, po administered 1 hr prior to acetic acid challenge relative to control. The format is functional. In outline: as §2

Here are results for eight compounds from ChEMBL document CHEMBL1155292, “Synthesis, analgesic and anti-inflammatory activities evaluation of some bi-, tri- and tetracyclic condensed pyrimidines” (Eur J Med Chem, 2009).

Regarding `O=C1N(c2ccccc2)c2nc(-c3ccccc3)n3c(=O)[nH]nc3c2C2CCCN12` (configuration not stated), the inhibition in vivo at 29 µmol/kg in [1] was found to be 12.4%; in [2], 17.3%; in [3], 15.5%; in series [7] it was 10.1%. For the same compound, the relative potency at 29 µmol/kg in series [4] is 0.56. Further, the UI result in series [5] was “Non-toxic”. Moreover, the inhibition in vivo at 11.55 mg/kg in [6] worked out at 75.9%.

For `CCOC(=O)NNc1nc(-c2ccccc2)nc2c1C1CCCN1C(=O)N2c1ccccc1` (configuration not stated), the inhibition in vivo at 29 µmol/kg in series [1] came to 17.4%; in series [2], 18%; in series [3], 16.1%; in series [7], 19.1%. For the same compound, the relative potency at 29 µmol/kg in series [4] came to 0.59. In [8], the inhibition in vivo at 12.87 mg/kg came out at 91.8%.

As for `O=C1CN2C(=NN1)C1=C(N=C2c2ccccc2)N(c2ccccc2)C(=O)N2CCCC12` (configuration not stated), the inhibition in vivo at 29 µmol/kg was 7.44% in series [1], 15.8% in series [2], 21.1% in series [3] and 2.23% in series [7]. Further, the relative potency at 29 µmol/kg in series [4] turned out to be 0.77. In addition, the UI entry in series [5] is “Non-toxic”. Also, the inhibition in vivo at 0.4 mg/kg in series [9] amounted to 43.1%. The inhibition in vivo at 11.96 mg/kg in series [10] came to 91.8%. In addition, the inhibition in vivo at 0.8 mg/kg in series [11] stood at 63.3%. Also, in series [12], the inhibition in vivo at 1 mg/kg amounted to 76.6%. Also, in [13], the inhibition in vivo at 2 mg/kg stood at 82.4%. In addition, the inhibition in vivo at 4 mg/kg in series [14] is 86.1%. Further, the inhibition in vivo at 8 mg/kg in [15] was 88.8%. Moreover, in series [16], the IC50 stood at 0.446 mg/kg.

With `O=C(NNc1nc(-c2ccccc2)nc2c1C1CCCN1C(=O)N2c1ccccc1)c1ccccc1` (configuration not stated), the inhibition in vivo at 29 µmol/kg stood at 28.9% in [1], 27.4% in [2], 25.5% in series [3] and 35.9% in [7]. Besides, the relative potency at 29 µmol/kg in series [4] came out at 0.93. For the same compound, the inhibition in vivo at 13.81 mg/kg in [17] is 71.8%.

On to `O=C(NNc1nc(-c2ccccc2)nc2c1C1CCCN1C(=O)N2c1ccccc1)c1cccnc1` (configuration not stated), for which the inhibition in vivo at 29 µmol/kg worked out at 11.6% in [1], 8.63% in [2], 5.59% in series [3] and 32.6% in series [7]. The relative potency at 29 µmol/kg in [4] turned out to be 0.2. Besides, in series [18], the inhibition in vivo at 13.84 mg/kg came to 77.9%.

In the case of `CCOC(=O)c1cnn(-c2nc(-c3ccccc3)nc3c2C2CCCN2C(=O)N3c2ccccc2)c1N` (configuration not stated), the inhibition in vivo at 29 µmol/kg in [1] was found to be 18.2%; in series [2], 23.7%; in series [3], 11.2%; in [7] it was 6.74%. Besides, the relative potency at 29 µmol/kg in series [4] is 0.4. Also, the UI result in series [5] is “Non-toxic”. In series [19], the inhibition in vivo at 14.37 mg/kg amounted to 74.8%.

As to `Cc1ccc(S(=O)(=O)NNc2nc(-c3ccccc3)nc3c2C2CCCN2C(=O)N3c2ccccc2)cc1` (configuration not stated), the inhibition in vivo at 29 µmol/kg in [1] was determined as 16.6%; in series [2], 23.1%; in series [3], 21.7%; in series [7], 22.4%. The relative potency at 29 µmol/kg in series [4] was found to be 0.79. In series [20], the inhibition in vivo at 15.26 mg/kg came out at 76.6%.

As for `COc1ccc2c(c1)c(CC(=O)O)c(C)n2C(=O)c1ccc(Cl)cc1` [INDOMETHACIN], the inhibition in vivo at 29 µmol/kg in series [1] is 35.5%; in [2], 30.9%; in series [3], 27.3%; in [7] it was 47.2%. The inhibition in vivo at 10 mg/kg in series [21] came to 71.6%.
